Measured values taken from ChEMBL document CHEMBL1909541, “Hantzsch reaction: synthesis and characterization of some new 1,4-dihydropyridine derivatives as potent antimicrobial and antioxidant agents” (Eur J Med Chem, 2011).

Legend:
Escherichia coli [1] = assay: Antibacterial activity against Escherichia coli ATCC 25922 at 1 mg/mL after 24 hrs by agar-well diffusion method; assay type: functional; conditions: ATCC 25922, 24 h, read-out: IZ
How it was run: (§1)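 Well diffusion on Mueller-Hinton agar seeded with 24 h old cultures. Test compounds dissolved in DMSO at 1, 0.5 and 0.25 mg/mL. 6 mm wells were punched with a sterile cork borer, test solutions added, and plates incubated 24 h at 37 °C.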

Staphylococcus aureus [2] = assay: Antibacterial activity against Staphylococcus aureus ATCC 25923 at 1 mg/mL after 24 hrs by agar-well diffusion method; assay type: functional; conditions: ATCC 25923, 24 h, read-out: IZ; how it was run: as §1
Pseudomonas aeruginosa [3] = assay: Antibacterial activity against Pseudomonas aeruginosa ATCC 27853 at 1 mg/mL after 24 hrs by agar-well diffusion method; assay type: functional; conditions: ATCC 27853, 24 h, read-out: IZ; how it was run: as §1
Escherichia coli [4] = assay: Antibacterial activity against Escherichia coli ATCC 25922 at 0.5 mg/mL after 24 hrs by agar-well diffusion method; assay type: functional; conditions: ATCC 25922, 24 h, read-out: IZ; how it was run: as §1
Staphylococcus aureus [5] = assay: Antibacterial activity against Staphylococcus aureus ATCC 25923 at 0.5 mg/mL after 24 hrs by agar-well diffusion method; assay type: functional; conditions: ATCC 25923, 24 h, read-out: IZ; how it was run: as §1
Pseudomonas aeruginosa [6] = assay: Antibacterial activity against Pseudomonas aeruginosa ATCC 27853 at 0.5 mg/mL after 24 hrs by agar-well diffusion method; assay type: functional; conditions: ATCC 27853, 24 h, read-out: IZ; how it was run: as §1
Escherichia coli [7] = assay: Antibacterial activity against Escherichia coli ATCC 25922 at 0.25 mg/mL after 24 hrs by agar-well diffusion method; assay type: functional; conditions: ATCC 25922, 24 h, read-out: IZ; how it was run: as §1
Staphylococcus aureus [8] = assay: Antibacterial activity against Staphylococcus aureus ATCC 25923 at 0.25 mg/mL after 24 hrs by agar-well diffusion method; assay type: functional; conditions: ATCC 25923, 24 h, read-out: IZ; how it was run: as §1
Pseudomonas aeruginosa [9] = assay: Antibacterial activity against Pseudomonas aeruginosa ATCC 27853 at 0.25 mg/mL after 24 hrs by agar-well diffusion method; assay type: functional; conditions: ATCC 27853, 24 h, read-out: IZ; how it was run: as §1
Aspergillus flavus [10] = assay: Antifungal activity against Aspergillus flavus MTCC 3306 at 1 mg/mL after 72 hrs by agar-well diffusion method; assay type: functional; conditions: MTCC 3306, 72 h, read-out: DIZ
How it was run: (§2)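 Fungal spore suspensions made in normal saline were spread onto agar adjusted to pH 5.7, then dried 1 h at 37 °C. Wells were cut and loaded with test compounds in DMSO at different concentrations, with a DMSO control. Plates run in triplicate at 25 °C for 72 h. Read-out was inhibition zone diameter.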

[11] = Antifungal activity against Chrysosporium keratinophilum MTCC 2827 at 1 mg/mL after 72 hrs by agar-well diffusion method; assay type: functional; how it was run: as §2
Candida albicans [12] = assay: Antifungal activity against Candida albicans MTCC 3017 at 1 mg/mL after 72 hrs by agar-well diffusion method; assay type: functional; conditions: MTCC 3017, 72 h, read-out: DIZ; how it was run: as §2
Aspergillus flavus [13] = assay: Antifungal activity against Aspergillus flavus MTCC 3306 at 0.5 mg/mL after 72 hrs by agar-well diffusion method; assay type: functional; conditions: MTCC 3306, 72 h, read-out: DIZ; how it was run: as §2
[14] = Antifungal activity against Chrysosporium keratinophilum MTCC 2827 at 0.5 mg/mL after 72 hrs by agar-well diffusion method; assay type: functional; how it was run: as §2
Candida albicans [15] = assay: Antifungal activity against Candida albicans MTCC 3017 at 0.5 mg/mL after 72 hrs by agar-well diffusion method; assay type: functional; conditions: MTCC 3017, 72 h, read-out: DIZ; how it was run: as §2
Aspergillus flavus [16] = assay: Antifungal activity against Aspergillus flavus MTCC 3306 at 0.25 mg/mL after 72 hrs by agar-well diffusion method; assay type: functional; conditions: MTCC 3306, 72 h, read-out: DIZ; how it was run: as §2
[17] = Antifungal activity against Chrysosporium keratinophilum MTCC 2827 at 0.25 mg/mL after 72 hrs by agar-well diffusion method; assay type: functional; how it was run: as §2
Candida albicans [18] = assay: Antifungal activity against Candida albicans MTCC 3017 at 0.25 mg/mL after 72 hrs by agar-well diffusion method; assay type: functional; conditions: MTCC 3017, 72 h, read-out: DIZ; how it was run: as §2
[19] = test system: Radical scavenging activity; assay: Antioxidant activity assessed as DPPH free radical scavenging activity at 100 uM after 30 mins; assay type: functional
How it was run: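 Sample brought to 1 mL with MeOH and mixed with 3 mL fresh 0.1 mM DPPH. Kept 30 min in the dark, then absorbance read at 517 nm. A DPPH control without sample was included. Scavenging (%) = [(Abs control − Abs sample)/Abs control] × 100.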

Mus musculus [20] = assay: Acute toxicity in Swiss albino mouse assessed as behavioral changes up to 3000 mg/kg, po in single dose measured up to 24 hrs; assay type: organism-based; set-up: dose 3000 mg/kg, route oral; conditions: in vivo
How it was run: (§3)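 Single oral dose per OECD acute oral toxicity guidelines, 250 to 3000 mg/kg, given as a fine suspension in double distilled water with Tween 80. Toxic symptoms and behavioral changes observed continuously for 4 h, then at 8, 12 and 24 h; deaths recorded.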

Mus musculus [21] = assay: Acute toxicity in Swiss albino mouse assessed as mortality up to 3000 mg/kg, po in single dose measured up to 24 hrs; assay type: organism-based; set-up: dose 3000 mg/kg, route oral; conditions: in vivo; how it was run: as §3
Mus musculus [22] = assay: Acute toxicity in Swiss albino mouse assessed as behavioral changes at >2000 mg/kg, po in single dose measured up to 24 hrs; assay type: organism-based; conditions: in vivo; how it was run: as §3
Mus musculus [23] = assay: Acute toxicity in Swiss albino mouse assessed as mortality at >2000 mg/kg, po in single dose measured up to 24 hrs; assay type: organism-based; conditions: in vivo; how it was run: as §3

| Structure (SMILES) | zone of inhibition at 1000 µg/mL (Escherichia coli [1]) | zone of inhibition at 1000 µg/mL (Staphylococcus aureus [2]) | zone of inhibition at 1000 µg/mL (Pseudomonas aeruginosa [3]) | zone of inhibition at 500 µg/mL (Escherichia coli [4]) | zone of inhibition at 500 µg/mL (Staphylococcus aureus [5]) | zone of inhibition at 500 µg/mL (Pseudomonas aeruginosa [6]) | zone of inhibition at 250 µg/mL (Escherichia coli [7]) | zone of inhibition at 250 µg/mL (Staphylococcus aureus [8]) | zone of inhibition at 250 µg/mL (Pseudomonas aeruginosa [9]) | zone of inhibition at 1000 µg/mL (Aspergillus flavus [10]) | inhibition zone (IZ) [11] | zone of inhibition at 1000 µg/mL (Candida albicans [12]) | zone of inhibition at 500 µg/mL (Aspergillus flavus [13]) | inhibition zone (IZ) [14] | zone of inhibition at 500 µg/mL (Candida albicans [15]) | zone of inhibition at 250 µg/mL (Aspergillus flavus [16]) | inhibition zone (IZ) [17] | zone of inhibition at 250 µg/mL (Candida albicans [18]) | Activity [19] | Activity (Mus musculus [20]) | other results |
| --- | --- | --- | --- | --- | --- | --- | --- | --- | --- | --- | --- | --- | --- | --- | --- | --- | --- | --- | --- | --- | --- |
| CCOC(=O)C1=C(C)NC(C)=C(C(=O)OCC)C1c1c[nH]nc1-c1ccc(SC)cc1 | 17 mm | 16 mm | 14 mm | 12 mm | 12 mm | 11 mm | 9 mm | 10 mm | 8 mm | 0 mm | 0 mm | 0 mm | 0 mm | 0 mm | 0 mm | 0 mm | 0 mm | 0 mm | 61.1% | Non-toxic | Activity (Mus musculus [21]): Non-toxic |
| CCOC(=O)C1=C(C)NC(C)=C(C(=O)OCC)C1c1c[nH]nc1-c1ccc(Cl)cc1 | 17 mm | 15 mm | 16 mm | 12 mm | 10 mm | 13 mm | 10 mm | 8 mm | 10 mm | 2 mm | 3 mm | 4 mm | 0 mm | 0 mm | 2 mm | 0 mm | 0 mm | 0 mm | 62.3% | – | Activity (Mus musculus [22]): Toxic; Activity (Mus musculus [23]): Toxic |
| CCOC(=O)C1=C(C)NC(C)=C(C(=O)OCC)C1c1c[nH]nc1-c1ccc(-c2ccccc2)cc1 | 13 mm | 16 mm | 17 mm | 10 mm | 12 mm | 13 mm | 7 mm | 10 mm | 11 mm | 5 mm | 3 mm | 6 mm | 2 mm | 0 mm | 4 mm | 1 mm | 0 mm | 2 mm | 65.3% | Non-toxic | Activity (Mus musculus [21]): Non-toxic |
